Experimental data from ChEMBL document CHEMBL2157965, “Structure-based design of potent Bcl-2/Bcl-xL inhibitors with strong in vivo antitumor activity” (J Med Chem, 2012).
Active and inactive are the calls of the source. No cut-off for these calls is given here. Peptide text beside a SMILES is read from it.

Legend:
Bcl-2-like protein 1 = Bcl-2-like protein 1 (Homo sapiens, UniProt Q07817); test: Inhibition of human N-terminal His8-tagged Bcl-XL expressed in Escherichia coli BL21(DE3) assessed as inhibition of Fluorescein-labeled BAK binding after 1 to 2 hrs by fluorescence polarization assay
[1] = biological target: Induced myeloid leukemia cell differentiation protein Mcl-1 (Homo sapiens, UniProt Q07820); test: Inhibition of human N-terminal His8-tagged Mcl1 expressed in Escherichia coli BL21(DE3) assessed as inhibition of Fluorescein-labeled BID binding after 1 to 2 hrs by fluorescence polarization assay
[2] = Antiproliferative activity against human NCI-H146 cells after 4 days by WST8 assay; format: functional, cell-based; conditions: NCI-H146, 96 h
Outline: (§1)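 Growth inhibition was measured as described previously. IC50 values come from growth curves.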

NCI-H146 [3] = test: Induction of apoptosis in human NCI-H146 cells assessed as PARP cleavage at 30 nM after 2 hrs by Western blot analysis; format: functional, cell-based
Mus musculus [4] = test: Toxicity in SCID mouse assessed as weight loss at 25 mg/kg, iv administered 5 days a week for 2 weeks; format: organism-based; design: dose 25 mg/kg, route intravenous; conditions: in vivo
NCI-H146 [5] = test: Induction of cell death in human NCI-H146 cells after 24 hrs by trypan blue assay; format: functional, cell-based
Outline: (§2)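 H146 cells were treated for 24 h across a range of concentrations. Cell death was scored by trypan blue assay.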

NCI-H146 [6] = test: Induction of cell death in human NCI-H146 cells at 10 nM after 24 hrs by trypan blue assay; format: functional, cell-based; outline: as §2
NCI-H146 [7] = test: Induction of apoptosis in human NCI-H146 cells assessed as caspase3 activation after 24 hrs by Western blot analysis; format: functional, cell-based
Outline: (§3)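 H146 cells were treated for 24 h at a range of concentrations. Lysates were probed by Western blot with rabbit antibodies to PARP and caspase-3, detecting the cleaved forms. GAPDH served as loading control.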

NCI-H146 [8] = test: Induction of apoptosis in human NCI-H146 cells assessed as PARP cleavage after 24 hrs by Western blot analysis; format: functional, cell-based; outline: as §3
NCI-H146 [9] = test: Induction of apoptosis in human NCI-H146 cells assessed as caspase3 activation at 10 nM after 24 hrs by Western blot analysis; format: functional, cell-based; outline: as §3
NCI-H146 [10] = test: Induction of apoptosis in human NCI-H146 cells assessed as PARP cleavage at 10 nM after 24 hrs by Western blot analysis; format: functional, cell-based; outline: as §3
NCI-H146 [11] = test: Induction of apoptosis in human NCI-H146 cells assessed as increase in cytochrome c release after 2 hrs; format: functional, cell-based
NCI-H146 [12] = test: Induction of apoptosis in human NCI-H146 cells assessed as PARP cleavage after 2 hrs by Western blot analysis; format: functional, cell-based
NCI-H146 [13] = test: Induction of apoptosis in human NCI-H146 cells assessed as increase in cytochrome c release at 30 nM after 2 hrs; format: functional, cell-based
NCI-H1963 = test: Antiproliferative activity against human NCI-H1963 cells after 4 days by WST8 assay; format: functional, cell-based; conditions: NCI-H1963, 96 h; outline: as §1
NCI-H146 [14] = test: Induction of apoptosis in human NCI-H146 cells xenografted in SCID mouse assessed as PARP cleavage at 25 mg/kg, iv at 3 hrs by Western blot analysis; format: functional, organism-based; design: dose 25 mg/kg
Outline: (§4)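 SCID mice bearing subcutaneous H146 tumors (about 100 mm3) received a single i.v. dose of 25 mg/kg or vehicle. Tumors were collected at 3, 6 and 24 h. Western blot of tumor tissue assessed PARP and caspase-3 and their cleaved forms, with GAPDH as loading control.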

NCI-H146 [15] = test: Induction of apoptosis in human NCI-H146 cells xenografted in SCID mouse assessed as caspase3 activation at 25 mg/kg, iv at 3 hrs by Western blot analysis; format: functional, organism-based; design: dose 25 mg/kg; outline: as §4
NCI-H146 [16] = test: Induction of apoptosis in human NCI-H146 cells xenografted in SCID mouse assessed as PARP cleavage at 25 mg/kg, iv up to 24 hrs by Western blot analysis; format: functional, organism-based; design: dose 25 mg/kg; outline: as §4
NCI-H146 [17] = test: Induction of apoptosis in human NCI-H146 cells xenografted in SCID mouse assessed as caspase3 activation at 25 mg/kg, iv up to 24 hrs by Western blot analysis; format: functional, organism-based; design: dose 25 mg/kg; outline: as §4
NCI-H146 [18] = test: Antitumor activity against human NCI-H146 cells xenografted in SCID mouse assessed as tumor growth inhibition at 25 mg/kg, iv administered 5 days a week for 2 weeks relative to vehicle-treated control; format: functional, organism-based; design: dose 25 mg/kg
Outline: (§5)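 SCID mice received 5 × 10^6 H146 cells with matrigel, injected subcutaneously on the dorsal side, one tumor per mouse. At 40–110 mm3 (mean 70 mm3), mice were randomized, 8 per group. Dosing was 25 mg/kg i.v. daily, 5 days/week for 2 weeks, versus vehicle. Tumor size and body weight were measured 3×/week during treatment and 2×/week afterwards.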

NCI-H146 [19] = test: Antitumor activity against human NCI-H146 cells xenografted in SCID mouse assessed as tumor regression at 25 mg/kg, iv administered 5 days a week for 2 weeks relative to vehicle-treated control; format: functional, organism-based; design: dose 25 mg/kg; outline: as §5
[20] = Antitumor activity against human NCI-H146 cells xenografted in SCID mouse assessed as tumor size at 25 mg/kg, iv administered 5 days a week for 2 weeks measured on day 92 ( Rvb = 800 mm3); format: functional; outline: as §5
Mus musculus [21] = test: Toxicity in SCID mouse xenografted with human NCI-H146 cells assessed as weight loss at 25 mg/kg, iv administered 5 days a week for 2 weeks; format: organism-based; design: dose 25 mg/kg, route intravenous; conditions: in vivo; outline: as §5
[22] = Inhibition of human N-terminal His6-tagged Bcl2 isoform 2 expressed in Escherichia coli BL21(DE3) assessed as inhibition of Fluorescein-labeled BIM binding after 1 to 2 hrs by fluorescence polarization assay
NCI-H1417 = test: Antiproliferative activity against human NCI-H1417 cells after 4 days by WST8 assay; format: functional, cell-based; conditions: NCI-H1417, 96 h; outline: as §1

Chain of Bcl-2-like protein 1 (Q07817 whole entry): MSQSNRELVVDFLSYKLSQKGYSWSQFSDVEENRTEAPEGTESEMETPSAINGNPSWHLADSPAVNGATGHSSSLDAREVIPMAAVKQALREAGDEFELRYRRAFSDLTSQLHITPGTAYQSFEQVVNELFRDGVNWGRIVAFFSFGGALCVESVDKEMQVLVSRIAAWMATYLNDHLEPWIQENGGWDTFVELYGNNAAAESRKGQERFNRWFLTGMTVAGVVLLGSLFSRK
Chain of Induced myeloid leukemia cell differentiation protein Mcl-1 (Q07820 whole entry): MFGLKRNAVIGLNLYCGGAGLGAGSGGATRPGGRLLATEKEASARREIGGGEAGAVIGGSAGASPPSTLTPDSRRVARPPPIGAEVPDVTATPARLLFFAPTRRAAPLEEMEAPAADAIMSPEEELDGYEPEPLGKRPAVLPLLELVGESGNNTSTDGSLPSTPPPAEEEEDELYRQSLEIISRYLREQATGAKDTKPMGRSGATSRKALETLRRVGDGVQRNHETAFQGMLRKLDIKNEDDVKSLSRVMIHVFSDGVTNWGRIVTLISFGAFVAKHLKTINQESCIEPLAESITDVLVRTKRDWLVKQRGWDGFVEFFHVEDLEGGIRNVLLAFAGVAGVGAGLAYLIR

IC50 (Bcl-2-like protein 1) | Ki (Bcl-2-like protein 1) | IC50 [1] | IC50 (NCI-H1963) | IC50 [22] | IC50 (NCI-H1417) | SMILES | IC50 [2] | Activity (NCI-H146 [5]) | Activity (NCI-H146 [7]) | Activity (NCI-H146 [8]) | Ki [22] | further results
11 nM | 1.2 nM | > 10000 nM | – | – | – | Cc1cc(-c2cccc(N3CCN(c4ccc(NS(=O)(=O)c5ccc(N[C@H](CCN(C)C)CSc6ccccc6)c([N+](=O)[O-])c5)cc4)CC3)c2)c(-c2ccc(Cl)cc2)n1C | > 10000 nM | – | – | – | – | –
4.8 nM | < 1 nM | > 2000 nM | – | – | – | Cc1c(C(=O)O)c(-c2cccc(N3CCN(c4ccc(NS(=O)(=O)c5ccc(N[C@H](CCN(C)C)CSc6ccccc6)c([N+](=O)[O-])c5)cc4)CC3)c2)c(-c2ccc(Cl)cc2)n1C(C)C | – | Dose-dependent effect | Dose-dependent effect | Dose-dependent effect | – | Activity (NCI-H146 [3]): Active; Activity (Mus musculus [4]): Toxic; Activity (NCI-H146 [6]): Active; Activity (NCI-H146 [9]): Active; Activity (NCI-H146 [10]): Active; Activity (NCI-H146 [11]): Dose-dependent effect; Activity (NCI-H146 [12]): Dose-dependent effect; Activity (NCI-H146 [13]): Active
– | – | – | > 10000 nM | – | – | CN1CCN(CCCNC(=O)c2c(-c3ccccc3)c(-c3ccc(Cl)cc3)cn2CC[C@H](O)CO)CC1 | – | – | – | – | – | –
6.6 nM | < 1 nM | > 2000 nM | 4.5 nM | 2 nM | 17.7 nM | CCn1c(C)c(C(=O)O)c(-c2cccc(N3CCN(c4ccc(NS(=O)(=O)c5ccc(N[C@H](CCN(C)C)CSc6ccccc6)c([N+](=O)[O-])c5)cc4)CC3)c2)c1-c1ccc(Cl)cc1 | 8.1 nM | Dose-dependent effect | Dose-dependent effect | Dose-dependent effect | < 0.6 nM | Activity (NCI-H146 [3]): Active; Activity (Mus musculus [4]): Non-toxic; Activity (NCI-H146 [14]): Active; Activity (NCI-H146 [15]): Active; Activity (NCI-H146 [16]): Active; Activity (NCI-H146 [17]): Active; TGI (NCI-H146 [18]): Active; Activity (NCI-H146 [19]): Active; Activity [20]: 200 mm3; Activity (Mus musculus [21]): < 10%; Activity (NCI-H146 [6]): Active; Activity (NCI-H146 [11]): Dose-dependent effect; Activity (NCI-H146 [12]): Dose-dependent effect; Activity (NCI-H146 [13]): Active
– | < 1 nM | > 2000 nM | – | 1.3 nM | – | Cc1c(C(=O)O)c(-c2cccc(N3CCN(c4ccc(NS(=O)(=O)c5ccc(N[C@H](CCN(C)C)CSc6ccccc6)c([N+](=O)[O-])c5)cc4)CC3)c2)c(-c2ccc(Cl)cc2)n1C | – | Dose-dependent effect | Dose-dependent effect | Dose-dependent effect | < 0.6 nM | –
7.7 nM | < 1 nM | > 2000 nM | 60 nM | 17.6 nM | 154 nM | Cc1c(C(=O)O)c(-c2cccc(N3CCN(c4ccc(NS(=O)(=O)c5ccc(N[C@H](CCN(C)C)CSc6ccccc6)c([N+](=O)[O-])c5)cc4)CC3)c2)c(-c2ccc(Cl)cc2)n1C1CC1 | 69 nM | – | – | – | 4.3 nM | –
– | – | > 100000 nM | > 10000 nM | – | > 10000 nM | Cc1c(C(=O)NCCCN2CCN(C)CC2)c(-c2cccc(N3CCN(c4ccc(C(=O)NS(=O)(=O)c5ccc(N[C@H](CCN(C)C)CSc6ccccc6)c([N+](=O)[O-])c5)cc4)CC3)c2)c(-c2ccc(Cl)cc2)n1C | > 10000 nM | – | – | – | 7 nM | –
291000 nM | 88000 nM | > 100000 nM | > 10000 nM | 103000 nM | > 10000 nM | Cc1c(C(=O)NCCCN2CCN(C)CC2)c(-c2ccccc2)c(-c2ccc(Cl)cc2)n1C | > 10000 nM | – | – | – | 38000 nM | –
– | – | – | 59 nM | – | 412 nM | CN(C)CC[C@H](CSc1ccccc1)Nc1ccc(S(=O)(=O)NC(=O)c2ccc(N3CCN(Cc4ccccc4-c4ccc(Cl)cc4)CC3)cc2)cc1[N+](=O)[O-] [ABT 737] | 37 nM | Dose-dependent effect | Dose-dependent effect | Dose-dependent effect | – | –
– | < 1 nM | – | 30 nM | 5 nM | 109 nM | CNC(=O)c1c(-c2cccc(N3CCN(c4ccc(NS(=O)(=O)c5ccc(N[C@H](CCN(C)C)CSc6ccccc6)c([N+](=O)[O-])c5)cc4)CC3)c2)c(-c2ccc(Cl)cc2)n(C)c1C | 36 nM | – | – | – | 1.1 nM | –

SMILES | IC50 (Bcl-2-like protein 1) | Ki (Bcl-2-like protein 1) | IC50 [1] | IC50 (NCI-H1963) | IC50 [22] | IC50 (NCI-H1417) | IC50 [2] | Activity (NCI-H146 [5]) | Activity (NCI-H146 [7]) | Activity (NCI-H146 [8]) | Ki [22] | further results
CC(C)C[C@H](NC(=O)[C@H](CCCCN)NC(=O)[C@H](CC(=O)O)NC(=O)CNC(=O)[C@H](Cc1ccccc1)NC(=O)[C@H](CCCNC(=N)N)NC(=O)[C@H](CCCNC(=N)N)NC(=O)[C@H](CC(C)C)NC(=O)[C@H](CCC(N)=O)NC(=O)[C@@H](NC(=O)[C@H](C)NC(=O)[C@H](CS)NC(=O)[C@H](CCC(=O)O)NC(=O)[C@@H](NC(=O)[C@H](CCC(=O)O)NC(=O)[C@H](CC(C)C)NC(=O)[C@@H](N)CCC(=O)O)C(C)C)[C@@H](C)O)C(=O)N[C@@H](CC(N)=O)C(=O)N[C@@H](Cc1ccccc1)C(=O)N[C@@H](CCCNC(=N)N)C(=O)N[C@@H](CCC(N)=O)C(=O)N[C@@H](CCCCN)C(=O)O (H-ELEVECATQLRRFGDKLNFRQK-OH) | 11000 nM | 3400 nM | 37 nM | – | – | – | – | – | – | – | – | –
Cc1c(C(=O)NCCCN2CCN(C)CC2)c(-c2cccc(N3CCN(c4ccc(NS(=O)(=O)c5ccc(N[C@H](CCN(C)C)CSc6ccccc6)c([N+](=O)[O-])c5)cc4)CC3)c2)c(-c2ccc(Cl)cc2)n1C | – | 2.4 nM | > 10000 nM | 72 nM | 2 nM | 258 nM | 110 nM | – | – | – | < 0.6 nM | –
CSCC[C@H](NC(=O)[C@H](CCCN=C(N)N)NC(=O)[C@H](CCCN=C(N)N)NC(=O)[C@H](CC(C)C)NC(=O)[C@H](CCC(=O)O)NC(=O)[C@H](CCCN=C(N)N)NC(=O)CNC(=O)[C@H](Cc1ccc(O)cc1)NC(=O)[C@H](CCCN=C(N)N)NC(=O)[C@H](CCC(N)=O)NC(=O)[C@H](C)NC(=O)[C@H](C)NC(=O)[C@@H](N)Cc1c[nH]c2ccccc12)C(=O)N[C@@H](CO)C(=O)N[C@@H](CC(=O)O)C(=O)N[C@@H](CCC(=O)O)C(=O)N[C@@H](Cc1ccccc1)C(=O)N[C@H](C(=O)N[C@@H](CC(=O)O)C(=O)N[C@@H](CO)C(=O)N[C@@H](Cc1ccccc1)C(=O)N[C@@H](CCCCN)C(=O)O)C(C)C (H-WAAQRYGRELRRMSDEFVDSFK-OH) | 5 nM | < 1 nM | 32000 nM | – | – | – | – | – | – | – | – | –
